Assay results: ChEMBL document CHEMBL4765239, “Discovery of a Novel Highly Selective Histamine H4 Receptor Antagonist for the Treatment of Atopic Dermatitis” (J Med Chem, 2018)
The source made the active and inactive calls. The calls are words filed in the database; no cut-off is given here.

How the values were obtained:
Histamine H4 receptor [1] = biological target: T1, Histamine H4 receptor (Homo sapiens, UniProt Q9H3N8); assay: Displacement of [3H]-histamine from recombinant human histamine H4 receptor expressed in CHO-K1 cell membranes measured after 30 mins by microbeta scintillation counting method; design: species or system Cell membrane
Mus musculus [2] = assay: Anti-pruritus activity in oxazolone-induced Balb/c mouse model of atopic dermatitis assessed as reduction of scratching bouts at 50 mg/kg, po BID administered 30 mins prior to oxazolone challenge for 3 weeks and measured on day 25; type: functional, organism-based
Outline: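 Female BALB/c mice (n=8), abdomen shaved. Sensitized on day 0 with topical 1% oxazolone (50 µL) in acetone/corn oil 4:1. From day 7, right ear challenged with 0.2% oxazolone (25 µL) 3 times weekly; left ear got vehicle. Oral dosing twice daily, 30 min before challenge, for 3 weeks. Scratching counted for 1 h after challenge on day 25. Ear thickness measured; ear fixed in 4% paraformaldehyde, 3 µm paraffin sections stained with H&E for epidermal thickness. Mean ± S.E.M., t-test.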

Mus musculus [3] = assay: Anti-pruritus activity in ICR mouse with C48/80-induced itching assessed as reduction of scratching bouts at 50 mg/kg, po administered 30 mins prior to […] and measured upto 20 mins; type: functional, organism-based; conditions: time 50.0 min
Outline: (§1)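 Female ICR mice (n=8-10 per group), back skin clipped 24 h before. Oral dose in 20% hydroxypropyl-β-cyclodextrin given 30 min before intradermal pruritogen in saline: histamine 300 nmol, substance P 100 nmol or C48/80 100 µg. Scratching bouts counted from video for 20 min after injection. Mean ± S.E.M., Student's t-test.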

Mus musculus [4] = assay: Anti-pruritus activity in ICR mouse with substance P-induced itching assessed as reduction of scratching bouts at 50 mg/kg, po administered 30 mins prior to […] and measured upto 20 mins; type: functional, organism-based; conditions: time 50.0 min; outline: as §1
Mus musculus [5] = assay: Anti-pruritus activity in ICR mouse with histamine-induced itching assessed as free plasma concentration causing 50% reduction of scratching bouts at 10 mg/kg, po administered 30 mins prior to histamine challenge and measured upto 20 mins; type: functional; conditions: time 50 min
Outline: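 Female ICR mice, oral dose in 20% hydroxypropyl-β-cyclodextrin 30 min before intradermal histamine (300 nmol). Scratching bouts counted over 20 min from video. Free plasma concentration at Tmax was plotted against the scratching response.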

[6] = biological target: T2, 5-hydroxytryptamine receptor 3A (Homo sapiens) (UniProt P46098); assay: Displacement of [3H]BRL 43694 from human recombinant 5-HT3 receptor at 10 uM after 120 mins by scintillation counting analysis relative to control
T2 sequence (whole entry): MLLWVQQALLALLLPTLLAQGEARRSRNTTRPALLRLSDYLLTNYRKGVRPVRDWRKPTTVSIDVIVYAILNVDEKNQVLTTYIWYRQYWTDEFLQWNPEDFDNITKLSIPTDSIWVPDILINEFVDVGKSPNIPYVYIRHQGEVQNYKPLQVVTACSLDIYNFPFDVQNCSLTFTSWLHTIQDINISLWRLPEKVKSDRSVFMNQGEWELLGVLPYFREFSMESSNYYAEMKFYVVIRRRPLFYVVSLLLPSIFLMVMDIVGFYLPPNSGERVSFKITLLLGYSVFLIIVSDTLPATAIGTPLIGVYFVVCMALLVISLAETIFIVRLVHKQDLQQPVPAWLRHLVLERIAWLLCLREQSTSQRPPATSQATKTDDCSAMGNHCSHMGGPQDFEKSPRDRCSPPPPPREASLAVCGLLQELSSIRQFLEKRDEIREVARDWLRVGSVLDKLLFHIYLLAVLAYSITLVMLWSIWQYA

Histamine H4 receptor [7] = biological target: T1, Histamine H4 receptor; assay: Antagonist activity at recombinant human histamine H4 receptor expressed in CHO-K1 cells assessed as inhibition of R-alpha-methylhistamine induced stimulation of [35S]-GTPgammaS binding by scintillation proximity assay; type: functional, cell membranes, Cell membrane
Outline: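 Functional [35S]GTPγS binding on recombinant human H4R. Antagonism was measured against the reference agonist R-α-methylhistamine, with JNJ10191584 as the reference antagonist. Run by a contract lab.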

Histamine H4 receptor [8] = biological target: T3, Histamine H4 receptor (Mus musculus, UniProt Q91ZY2); assay: Antagonist activity at recombinant mouse histamine H4 receptor expressed in CHO-K1 cells assessed as inhibition of R-alpha-methylhistamine induced stimulation of [35S]-GTPgammaS binding by scintillation proximity assay; type: functional, cell membranes, Cell membrane
T3 sequence (Q91ZY2 whole entry): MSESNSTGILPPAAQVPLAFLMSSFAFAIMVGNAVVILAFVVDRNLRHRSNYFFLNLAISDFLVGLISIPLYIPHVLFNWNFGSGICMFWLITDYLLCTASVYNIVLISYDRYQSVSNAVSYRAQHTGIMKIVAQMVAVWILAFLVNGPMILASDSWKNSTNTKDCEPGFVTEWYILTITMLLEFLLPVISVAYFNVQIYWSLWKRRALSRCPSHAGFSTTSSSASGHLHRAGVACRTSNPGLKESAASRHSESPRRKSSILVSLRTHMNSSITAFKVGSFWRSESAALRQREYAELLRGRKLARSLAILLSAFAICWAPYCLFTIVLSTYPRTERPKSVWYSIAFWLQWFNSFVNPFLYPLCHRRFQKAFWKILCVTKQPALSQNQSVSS
Outline: (§2)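 GTPγ35S binding on recombinant mouse H4R, run by an outside contractor. R-α-methylhistamine served as reference agonist and thioperamide as reference antagonist.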

[9] = biological target: T4, Histamine H4 receptor (Mus musculus) (UniProt Q91ZY2); assay: Agonist activity at recombinant mouse histamine H4 receptor expressed in CHO-K1 cells assessed as stimulation of [35S]-GTPgammaS binding by scintillation proximity assay; type: functional, cell membranes; conditions: Cell membrane; outline: as §2
T4 sequence (whole entry): T3 sequence (Q91ZY2 whole entry)

[10] = Cmax in ICR mouse at 50 mg/kg, po measured upto 24 hrs by LC-MS/MS analysis; type: ADME, organism-based; design: route oral, dose 50 mg/kg, time <=24; conditions: in vivo
Outline: (§3)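 Female ICR mice, n=3 per group, given test compound orally. Blood sampled at 0.5, 1, 2, 4, 7 and 24 h post dose; plasma levels quantified by LC-MS/MS. Parameters from non-compartmental analysis.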

[11] = Cmax in ICR mouse at 2 mg/kg, po measured upto 24 hrs by LC-MS/MS analysis; type: ADME, organism-based; design: route oral, dose 2 mg/kg, time <=24; conditions: in vivo; outline: as §3
[12] = Tmax in ICR mouse at 50 mg/kg, po measured upto 24 hrs by LC-MS/MS analysis; type: ADME, organism-based; conditions: in vivo; outline: as §3
[13] = AUC (all) in ICR mouse at 50 mg/kg, po measured upto 24 hrs by LC-MS/MS analysis; type: ADME, organism-based; design: route oral, dose 50 mg/kg, time <=24; conditions: in vivo; outline: as §3
[14] = Ratio of anti-pruritus activity in ICR mouse with histamine-induced itching assessed as free plasma concentration causing 50% reduction of scratching bouts at 10 mg/kg, po administered 30 mins prior to histamine challenge and measured upto 20 mins to Ic50 for displacement of [3H]-histamine from recombinant mouse histamine H4 receptor expressed in CHO-K1 cell membranes
Outline: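 Itch model: female ICR mice (n=8-10), back clipped 24 h earlier, dosed orally in 20% hydroxypropyl-β-cyclodextrin 30 min before intradermal histamine (300 nmol, saline). Scratching bouts were videorecorded for 20 min. Free plasma concentration taken at Tmax. Binding used CHO-K1 mouse H4R membranes with [3H]histamine in 50 mM Tris-HCl pH 7.4, 30 min at 27 °C, then filtration and scintillation counting.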

Mus musculus [15] = assay: Anti-pruritus activity in ICR mouse with histamine-induced itching assessed as reduction of scratching bouts at 50 mg/kg, po administered 30 mins prior to histamine challenge and measured upto 20 mins; type: functional; conditions: 50 min; outline: as §1
[16] = Protein binding in mouse plasma; type: ADME, cell-free; conditions: read-out: PPB (converted)
[17] = Protein binding in human plasma; type: ADME, cell-free; conditions: read-out: PPB (converted)

T1 sequence (Q9H3N8 whole entry): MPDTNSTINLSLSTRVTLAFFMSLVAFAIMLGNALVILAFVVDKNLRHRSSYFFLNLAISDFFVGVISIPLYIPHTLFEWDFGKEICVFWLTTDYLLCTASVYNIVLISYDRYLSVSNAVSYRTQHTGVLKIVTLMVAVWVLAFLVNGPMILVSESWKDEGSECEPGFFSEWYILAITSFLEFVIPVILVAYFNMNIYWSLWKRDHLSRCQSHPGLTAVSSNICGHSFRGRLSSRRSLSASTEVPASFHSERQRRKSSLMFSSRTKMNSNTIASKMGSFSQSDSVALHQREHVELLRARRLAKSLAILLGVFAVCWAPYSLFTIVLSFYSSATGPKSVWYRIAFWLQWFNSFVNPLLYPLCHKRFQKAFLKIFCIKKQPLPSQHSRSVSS

With CNC1CN(c2nc3ncc(Br)cc3n3nnnc23)C1 the IC50 (Histamine H4 receptor [1]) was 27 nM, the Activity (Mus musculus [2]) was “Active” and the Activity (Mus musculus [3]) was “Active”. For the same compound, the Activity (Mus musculus [4]) was “Active”, the “Cp(f)” value (Mus musculus [5]) was 1.89 µM and the inhibition [6] was 14%. The IC50 (Histamine H4 receptor [7]) was 28 nM, the IC50 (Histamine H4 receptor [8]) was 690 nM and the Activity [9] was “inactive”. For the same compound, the Cmax [10] was 7690 ng/mL, the Cmax [11] was 180 ng/mL and the Tmax [12] was 30 min. It also gave an AUC at 24 h [13] of 62600 ng·h/mL, a Ratio [14] of 3 and an inhibition in vivo at 50 mg/kg (Mus musculus [15]) of 100%. It also gave a fraction unbound [16] of 0.348 and a fraction unbound [17] of 0.265.
